Source: PubChem (several laboratories)
NPY1 pot ag = potentiates or activates human NPY-Y1 receptor; P25929; NPY-Y1 expressing cells, potentiator/agonist activation; activation, % at 3.6 µM; actives 0.37% (n = 220,000); AID 1304; in the data active = activation above about 33%, passing the limit was not always enough;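 also: cells stimulated with NPY at EC10 then isoproterenol at EC100; 0% = low agonist plus stimulus and 100% = saturating agonist plus stimulus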
Target sequence (P25929 whole entry, looked up): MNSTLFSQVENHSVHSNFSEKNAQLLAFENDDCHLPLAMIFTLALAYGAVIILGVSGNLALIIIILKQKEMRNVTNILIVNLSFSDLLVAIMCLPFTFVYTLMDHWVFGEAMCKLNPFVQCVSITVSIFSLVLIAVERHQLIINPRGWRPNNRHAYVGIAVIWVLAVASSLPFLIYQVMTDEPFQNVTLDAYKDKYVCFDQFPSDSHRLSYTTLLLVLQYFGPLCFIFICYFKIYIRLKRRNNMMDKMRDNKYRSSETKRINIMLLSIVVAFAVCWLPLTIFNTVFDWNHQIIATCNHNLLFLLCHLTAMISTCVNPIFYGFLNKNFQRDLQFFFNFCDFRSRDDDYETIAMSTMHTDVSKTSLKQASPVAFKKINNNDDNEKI
NPY-Y2 PAM-ag = potentiators or agonists of human neuropeptide Y receptor Y2; P49146; cells expressing NPY-Y2, potentiator/agonist read-out; activation, % at 3.6 µM; actives 0.45% (n = 220,000); AID 1359; in the data active = activation above about 27%;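 also: cells stimulated with NPY near EC25 plus isoproterenol at EC100; 0% = vehicle plus submaximal agonist and 100% = vehicle plus saturating agonist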
PGE2 EP2 inh = blocks the human prostaglandin E2 receptor EP2 | C6 glioma cells expressing human EP2, cAMP TR-FRET; cells stimulated with saturating PGE2 | actives 0.52% (n = 260,000) | inhibition, % at 25 µM;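 active = percent inhibition above 40 after rounding to a whole number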;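 also: rat C6 glioma host cells with rolipram phosphodiesterase inhibitor present; the protocol text gives 20 µM as final concentration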
Target sequence (P43116 whole entry, looked up): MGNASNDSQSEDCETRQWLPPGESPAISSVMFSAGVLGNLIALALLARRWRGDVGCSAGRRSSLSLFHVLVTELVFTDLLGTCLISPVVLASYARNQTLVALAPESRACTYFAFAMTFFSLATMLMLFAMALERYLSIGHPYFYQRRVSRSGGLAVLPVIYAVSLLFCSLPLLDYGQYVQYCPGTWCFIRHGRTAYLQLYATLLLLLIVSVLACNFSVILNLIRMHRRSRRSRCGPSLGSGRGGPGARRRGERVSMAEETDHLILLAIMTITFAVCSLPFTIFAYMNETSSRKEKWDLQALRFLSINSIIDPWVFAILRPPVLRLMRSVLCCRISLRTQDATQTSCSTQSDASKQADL
NPY Y2 blocker = NPY-Y2 (human) receptor antagonism | NPY-Y2 expressing cells, antagonist mode | actives 0.99% (n = 140,000) | inhibition, % at 2.7 µM | AID 793; in the data active = inhibition above about 17%;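 also: 0% = vehicle with agonist challenge and 100% = reference antagonist with challenge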
EP2 modulator = modulators of human EP2 prostaglandin E2 receptor | P43116 | EP2-expressing cells, cAMP HTRF FRET, PGE2 co-stimulation | induction, % at 25 µM | actives 0.83% (n = 260,000);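 active = compounds whose cAMP rise, as percent of the full-agonist control response, exceeds 60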;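 also: rat C6 glioma line stably carrying human EP2 under a CMV promoter; the protocol text gives 20 µM as final concentration; 100% = response of wells given 1 µM PGE2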
NPY-Y1 antag = NPY-Y1 (human) receptor antagonism. P25929. HEK293-CNG Y1 cells, membrane potential fluorescence; NPY at EC95, then isoproterenol. actives 1% (n = 200,000). inhibition, % at 3.6 µM;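 active = inhibition above the campaign mean inhibition of all tested compounds plus 3 SD, cut at about 20% in these data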;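 also: 0% = DMSO wells given NPY plus isoproterenol and 100% = isoproterenol alone without NPY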
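System: HEK293 cells with Y1 receptor plus CNG channel / Probe or stimulus: NPY 25 nM then isoproterenol 1 µM plus Ro 20-1724 25 µM / Compound: one concentration, 3.6 µM, in 0.4% DMSO / Schedule: compound incubation 1 h at room temperature, readout 45 min post-stimulation / Measured by: membrane potential fluorescence / Read-out: % inhibition of NPY effect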
NPY-Y1 pot conf = confirmation of human NPY-Y1 receptor potentiators or agonists | cell-based NPY-Y1 potentiator/agonist assay | actives 20% (n = 280) | activation, % at 3.6 µM | shares compounds with NPY1 pot ag; in the data active = activation above about 45%;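 also: cells challenged with NPY at its EC10 plus isoproterenol stimulus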
NPY-Y2 counter = potentiates or activates NPY-Y2, counter-screen for NPY-Y1 hits; HEK293-CNG cells, membrane-potential fluorescence (FLIPR), 1536-well; shares compounds with NPY1 pot ag; activation, % at 3.6 µM; actives 20% (n = 280); in the data active = activation above about 33%
NPY-Y1 agonist = human NPY-Y1 agonism as potentiator counter-screen | shares compounds with NPY1 pot ag | HEK293 Y1-CNGC, membrane potential fluorescence, agonist mode | activation, % at 3.6 µM | actives 50% (n = 280) | AID 1697;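 active = percent activation above the mean of DMSO-only control wells plus 3 SD of those wells, cut at about 18% in these data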;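 also: cells challenged with isoproterenol plus Ro 20-1724 with no NPY in test wells; Y1 agonism lowers isoproterenol-driven cAMP and reduces probe fluorescence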
NPY-Y2 agonist = activates human NPY-Y2, counter-screen for NPY-Y1 hits; AID 1698; actives 67% (n = 280); HEK293 Y2-CNGC, membrane potential fluorescence, agonist mode; activation, % at 3.6 µM; shares compounds with NPY1 pot ag;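 active = activation above the solvent-only control wells' mean plus 3 SD, cut at about 11% in these data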;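 also: 0% = DMSO with isoproterenol and 100% = 40 nM NPY maximal response; agonism lowers cAMP so well fluorescence drops in active wells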
CNGC inh 2 = blocks cyclic nucleotide gated channel in NPY-Y1 counter-screen. HEK293-CNG parental, isoproterenol cAMP, membrane potential fluorescence. inhibition, % at 3.6 µM. shares compounds with NPY1 pot ag. actives 42% (n = 280);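 active = inhibition above the mean of stimulated solvent-only control wells plus 3 SD, cut at about 22% in these data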;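 also: 0% = isoproterenol-stimulated DMSO wells and 100% = unstimulated DMSO wells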
* = called active by the depositor; · = not tested or not shown. Compounds with a hit are over-represented: about 2.8% of the library has one in this group of screens.

SMILES | NPY1 pot ag | NPY-Y2 PAM-ag | PGE2 EP2 inh | NPY Y2 blocker | EP2 modulator | NPY-Y1 antag | NPY-Y1 pot conf | NPY-Y2 counter | NPY-Y1 agonist | NPY-Y2 agonist | CNGC inh 2
CCCC(=O)OCCNc1cc(SCCC(=O)OC)c2nonc2c1[N+](=O)[O-] | -9 | 5 | 6 | 0 | 1 | -3 | · | · | · | · | ·
CCCN1C(=O)/C(=C/c2ccc(OCC(=O)OCC)cc2)NC1=S | 78* | 22 | 23 | · | 0 | -7 | 122* | 101* | 110* | 105* | 100*
O=C1N=c2ccccc2=C1c1sc(=S)n(Cc2ccccc2Cl)c1O | 72* | -6 | 13 | · | 8 | · | 37 | 38* | 25* | 30* | 30*
NS(=O)(=O)c1ccc(CCNc2ncnc3c2c(-c2ccccc2)cn3-c2ccc(F)cc2)cc1 | 105* | -7 | 11 | -1 | 6 | -6 | 6 | -2 | -5 | 3 | 5
CCN1CCC(NC(=O)Nc2cccc(C(F)(F)F)c2)CC1 | 36* | 0 | 4 | · | -12 | -1 | 2 | 2 | -2 | -4 | 7
O=c1[nH]c2c(Br)cnc([N+](=O)[O-])c2[nH]1 | -13 | 4 | 3 | · | 50 | · | · | · | · | · | ·
COC(=O)c1ccc(NC(=O)CN2CCN(c3ccccc3C)CC2)cc1 | 54* | 10 | 3 | 10 | -3 | 13 | -37 | -26 | -22 | -4 | -27
CCN1CCCC1CNC(=O)c1ccc(Sc2ccccc2Cl)c([N+](=O)[O-])c1 (centres undefined) | 36* | 23 | 7 | · | -73 | 6 | 32 | 23 | 23* | 30* | 34*
CCOC(=O)C(C)(C)Sc1nnc(COc2ccccc2)n1C | · | · | 11 | · | -5 | · | · | · | · | · | ·
O=C(Cc1cccs1)OCC(=O)c1ccco1 | 32 | 15 | 10 | 2 | 3 | 1 | · | · | · | · | ·
Cn1c(-c2ccc(O)cc2)n[nH]c1=S | · | · | 4 | · | -8 | · | · | · | · | · | ·
CCc1nnc(NC(=O)c2sc3nc4c(C)ccc(C)c4cc3c2N)s1 | · | · | 25 | · | -48 | · | · | · | · | · | ·
Cc1cc(N=Nc2c(O)c3ccccc3[nH]c2=O)ccc1N=Nc1ccc(C(=O)N(C)C)cc1 | 9 | 14 | 4 | · | 2 | · | · | · | · | · | ·
CCN1C(=O)/C(=C/C=C2\N(CC)c3cc(S(=O)(=O)N(C)C)ccc3N2c2ccccc2)SC1=S | 50* | 18 | 10 | · | 2 | · | 57* | 52* | 51* | 63* | 39*
Cc1cc(C)c(/C([O-])=C(/C(=S)Nc2ccc(SC(F)F)cc2)[n+]2ccccc2)cc1C | 40* | 27 | 6 | · | 7 | 1 | 69* | 47* | 52* | 52* | 56*
CC(C)(C)OC(=O)NCCCCCNC(=O)c1[nH]cnc1C(=O)N[C@@H](Cc1ccccc1)C(=O)OCc1ccccc1 | 58* | 30 | 13 | · | 6 | -7 | 47* | 22 | 32* | 19* | 28*
C=CCn1c(SCC(=O)Nc2sccc2C(N)=O)nc2ccc(Cl)cc2c1=O | 38* | 13 | 23 | -2 | -44 | -5 | 23 | 18 | 2 | 19* | 9
COc1cccc(CN2CCN(C(=O)c3ccc(Cl)nc3)[C@@H](C)C2)c1 | · | · | · | · | -48 | · | · | · | · | · | ·
N#C/C(=C(/O)c1cc2ccccc2o1)c1nc2ccccc2s1 | 49* | 10 | 22 | · | -33 | · | -2 | 6 | 2 | 11* | 14
CCc1c(C)nc2cc(-c3cc(OC)cc(OC)c3)nn2c1NCCCN1CCOCC1 | · | · | 6 | · | 17 | · | · | · | · | · | ·
COc1c(Cl)cc(C(=O)Nc2ccc(NC(=O)c3cccs3)cc2)cc1Cl | · | · | 8 | · | -48 | · | · | · | · | · | ·
COc1ccccc1C(=O)N(Cc1cccs1)Cc1cc2cc(C)cc(C)c2[nH]c1=O | · | · | 8 | · | 14 | · | · | · | · | · | ·
O=C1c2ccccc2C(=O)c2c([N+](=O)[O-])ccc(O)c21 | 52* | -1 | 9 | · | -77 | · | 41 | 43* | 29* | 33* | 36*
Cc1ccccc1OCC(O)CN1CCN(CC(O)COc2ccccc2C)CC1 (centres undefined) | 40* | 23 | 4 | · | -26 | -5 | 18 | 19 | 31* | 16* | 0
CCn1cc(C(=O)N2CCc3ccccc32)c(=O)c2cc(S(=O)(=O)N(C)C3CCCCC3)ccc21 | 51* | 10 | 12 | 2 | 15 | -9 | -1 | 9 | 3 | 4 | 1
SMILES | NPY1 pot ag | NPY-Y2 PAM-ag | PGE2 EP2 inh | NPY Y2 blocker | EP2 modulator | NPY-Y1 antag | NPY-Y1 pot conf | NPY-Y2 counter | NPY-Y1 agonist | NPY-Y2 agonist | CNGC inh 2
COc1ccccc1OCCNC(=O)/C=C/c1ccc([N+](=O)[O-])cc1 | -18 | -10 | 8 | 4 | -66 | 4 | · | · | · | · | ·
CCn1ccnc1CN1CCc2c([nH]c3ccccc23)C1C(C)(C)C (centres undefined) | 34* | 15 | 2 | · | 6 | -5 | 16 | 11 | 7 | 22* | 11
CCn1c2cc(C)sc2c2cnn(CC(=O)Nc3c(C)nn(C)c3C)c(=O)c21 | · | · | · | · | -32 | · | · | · | · | · | ·
COc1ccccc1Oc1ccc(-c2cnc3ccccc3n2)cc1[N+](=O)[O-] | 47* | 19 | 4 | · | -73 | 3 | 36 | 24 | 38* | 21* | 0
COc1ccccc1CC(=O)Nc1ccccc1C(=O)O | -5 | 4 | 4 | 1 | 8 | 5 | · | · | · | · | ·
CCN(CC)C(=O)c1ccccc1NS(C)(=O)=O | 37* | 4 | 4 | · | 0 | 1 | -6 | -4 | -4 | 5 | -5
O=C1N(C2CCCC2)C[C@@H]2C[C@@H](c3cn[nH]c3-c3ccc(Cl)cc3)N3CCC[C@@]123 | 39* | 4 | 8 | · | 20 | -7 | 49* | 25 | 32* | 31* | 42*
O=C(c1cc(-c2ccc(Cl)cc2Cl)on1)N1CCc2ccccc2C1 | · | · | 6 | · | -72 | · | · | · | · | · | ·
CCOc1ccccc1NC(=O)C1C2C=CC(O2)C1C(=O)O (centres undefined) | 57* | 11 | 9 | 2 | 33 | 1 | 9 | 0 | -9 | 5 | -2
